# Shown is part of a subset that was picked to be rich in hits.
# p-CIP stab down – p/CIP-EGFP fusion destabilizers, primary screen, fluorescence, F442A cells. Q05BA5. 16 h. decrease of EGFP signal, % at 10 µM. 290,000 compounds, 0.01% hits;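 active = EGFP signal decrease of at least 30% at 10 µM or well 3 SD below plate mean, unless failing retest; inactive = the rest, including hits failing retest or dose response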
# ABCB6 inh MLPCN – ABCB6 transporter inhibitors, primary screen, K562-ABCB6 cells, flow cytometry, MLPCN library; ATP-binding cassette sub-family B member 6 (Homo sapiens), Q9NP58; fluorescence ratio to DMSO, % at 10 µM; K562-ABCB6 porphyrin accumulation, 1 h; stronger effect = lower value; 360,000 compounds, 0.19% hits; AID 602162, 2011;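 active = fluorescence ratio to DMSO below 75%, the collection mean minus 3 SD; inconclusive = too few cells collected in the well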;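 note: signal is porphyrin accumulated inside mitochondria; 100% equals median channel fluorescence of DMSO control wells; lower ratio means ABCB6 inhibition with less porphyrin fluorescence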
# Dynein cargo inh – inhibitors of GR-EGFP nuclear translocation, primary screen, dynein cargo transport inhibitor project, imaging, high-content, 3617.4 mouse cells | test concentration mostly 20 µM; stimulated with dexamethasone, 1 µM; stronger effect = lower value | z-score, hits read low | 220,000 compounds, 0.47% hits;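 active = plate z-score of nuclear minus cytoplasmic receptor signal below a set negative limit, without overly bright fluorescence or cell loss, cut at about -3.5 in these data, passing the limit was not always enough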;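 note: z-score of nuclear minus cytoplasmic ring GR-EGFP intensity difference per well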
#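 Buffer or medium: tet-free, stripped-serum medium; reagent: dexamethasone at 1.0 µM final, 30 min; incubation: 48 h induction, 1 h compound, 30 min dex at 37 °C; measured by: formaldehyde fixation, Hoechst nuclear stain, 10x automated fluorescence imaging; read-out: nuclear-to-cytoplasmic GR-EGFP distribution per well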
# V-ATPase pHluor – regulators of yeast V-ATPase proton pumping, primary screen, pHLuorin cytosolic pH fluorescence | S. cerevisiae | AID 504577, 2011 | 350,000 compounds, 0.37% hits | response, % at 10 µM; in the data active = response mostly above about 7.3%, no sharp cut-off; inactive = mostly below about 5.4%; note: actives read high
# KCC2 mod – KCC2 cotransporter modulators, thallium flux, primary screen, cell-based, HEK293 KCC2, FluoZin-2 fluorescence, MLSMR; Solute carrier family 12 member 5 (Homo sapiens), Q9H2X9; KCC2 cells, thallium flux FluoZin-2 fluorescence; B-score of Tl+ flux slope (higher = more flux/activation; lower = inhibition) at 10 µM; 190,000 compounds, 2.2% hits; AID 1456, 2008;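 active = thallium flux slope and its plate-corrected score both differing from the plate sample mean at a set confidence after two filtering rounds, in either direction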;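 note: slope of fluorescence scaled to starting intensity during 10 to 20 s after thallium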
# Target sequence (Q9H2X9 whole entry, looked up): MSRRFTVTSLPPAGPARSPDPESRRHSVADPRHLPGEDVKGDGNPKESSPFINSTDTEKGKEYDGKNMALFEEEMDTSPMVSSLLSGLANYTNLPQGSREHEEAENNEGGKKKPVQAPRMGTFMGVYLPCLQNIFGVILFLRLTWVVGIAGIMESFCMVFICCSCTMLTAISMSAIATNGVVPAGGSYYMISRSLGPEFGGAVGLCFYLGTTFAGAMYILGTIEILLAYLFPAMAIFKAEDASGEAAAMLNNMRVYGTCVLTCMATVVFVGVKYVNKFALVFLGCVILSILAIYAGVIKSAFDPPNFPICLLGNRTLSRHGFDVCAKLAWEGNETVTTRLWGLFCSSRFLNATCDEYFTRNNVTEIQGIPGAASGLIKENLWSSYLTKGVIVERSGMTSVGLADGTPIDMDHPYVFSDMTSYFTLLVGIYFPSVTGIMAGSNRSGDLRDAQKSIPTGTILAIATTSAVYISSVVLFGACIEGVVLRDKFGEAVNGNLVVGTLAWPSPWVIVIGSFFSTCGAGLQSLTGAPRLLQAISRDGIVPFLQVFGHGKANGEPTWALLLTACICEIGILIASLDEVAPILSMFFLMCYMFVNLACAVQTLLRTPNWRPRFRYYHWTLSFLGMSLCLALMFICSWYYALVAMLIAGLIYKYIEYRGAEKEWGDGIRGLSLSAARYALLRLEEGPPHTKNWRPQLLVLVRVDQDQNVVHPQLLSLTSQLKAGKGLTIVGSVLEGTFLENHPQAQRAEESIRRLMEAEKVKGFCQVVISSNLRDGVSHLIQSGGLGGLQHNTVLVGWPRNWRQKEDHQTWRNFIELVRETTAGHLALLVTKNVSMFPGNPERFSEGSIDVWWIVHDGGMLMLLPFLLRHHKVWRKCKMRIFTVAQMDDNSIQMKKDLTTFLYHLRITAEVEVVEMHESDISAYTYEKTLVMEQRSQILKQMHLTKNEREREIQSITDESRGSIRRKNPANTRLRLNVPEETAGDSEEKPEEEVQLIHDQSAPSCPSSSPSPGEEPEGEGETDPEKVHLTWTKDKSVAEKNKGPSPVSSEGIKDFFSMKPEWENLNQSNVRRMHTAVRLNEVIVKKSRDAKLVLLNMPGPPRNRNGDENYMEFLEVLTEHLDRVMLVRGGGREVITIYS
# KCC2 sec1 – KCC2 modulators in sodium-free buffer, confirmation, cell-based, HEK293 KCC2, thallium flux, secondary assay; shares compounds with KCC2 mod; FluoZin2 fluorescence; stronger effect = higher value; AID 1713, 2009; normalised thallium flux (F/F0 slope) at 10 µM; 3,700 compounds, 15% hits;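 active = thallium flux slope above the same plate's solvent-only control mean plus 3 SD; inconclusive = the two replicate wells disagree; inactive = no significant difference from solvent-only control wells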
# KCC2 bumet counter – thallium flux persisting under bumetanide in KCC2 cells, confirmation, counter-screen for KCC2 modulator project, cell-based, HEK293 KCC2, FluoZin2, secondary assay 3; shares compounds with KCC2 mod; 3,700 compounds, 49% hits; normalized thallium flux at 10 µM; HEK293-KCC2 + bumetanide/ouabain; stronger effect = higher value;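 active = thallium entry rate above the same plate's blocked-transporter control wells by more than 3 SD; inconclusive = the two repeat wells disagree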;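 note: raw slope of fluorescence over initial fluorescence between 10 and 20 s after thallium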
# KCC2 secondary2 – KCC2 modulators without ouabain present, confirmation, cell-based, HEK293 KCC2, thallium flux, FluoZin2, secondary assay 2 | normalized thallium flux at 10 µM | AID 1715, 2009 | shares compounds with KCC2 mod | 3,700 compounds, 23% hits | thallium flux FluoZin2 fluorescence; actives lie on both sides; F/F0 rise rate, 10–20 s post-thallium;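 active = thallium flux slope more than 3 SD above or below the plate's solvent-only control mean, mostly below; inconclusive = the two repeat wells disagreed; inactive = no significant shift from solvent-only controls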;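 note: raw slope with 0.1% DMSO as baseline and bumetanide as block control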
# HEK293 Tl flux – thallium flux modulation in parental HEK cells, confirmation, counter-screen for KCC2 modulator project, cell-based, counterscreen 1 | shares compounds with KCC2 mod | HEK293 parental cells, thallium flux FluoZin2, ouabain; baseline-ratio fluorescence slope, 10–20 s after thallium | thallium flux rate (normalised fluorescence) at 10 µM | 3,700 compounds, 46% hits;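 active = thallium flux rate significantly above the same plate's solvent-only control wells, beyond their mean plus 3 SD; inconclusive = the two replicate wells gave conflicting results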
# KCC2 ouabain – KCC2 inhibitors and activators, ouabain retest, confirmation, HEK-KCC2 cells | 3,700 compounds, 48% hits | raw Tl+ flux slope (below DMSO = inhibition, above = activation) at 10 µM | HEK293-KCC2, thallium flux FluoZin2 fluorescence; bidirectional: low = inhibitor, high = activator | AID 1717, 2009 | shares compounds with KCC2 mod;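 active = thallium flux slope beyond 3 SD from same-plate DMSO control mean in most replicates, usually higher, sometimes lower; inconclusive = repeat tests gave conflicting results; inactive = no significant difference from controls in most replicates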;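 note: slope of initial-normalized fluorescence between seconds 10 and 20 after thallium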
# HEK counter2 – native HEK Tl+ uptake effects, second counter-screen – HEK cells, counterscreen 2, counter-screen for KCC2 modulator project, confirmation; HEK293 parental, thallium flux FluoZin-2 fluorescence slope; shares compounds with KCC2 mod; 3,700 compounds, 33% hits; thallium flux slope at 10 µM;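 active = thallium flux slope above the same plate's solvent-control mean plus 3 SD in both duplicate wells; inconclusive = duplicate wells that disagreed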;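 note: run without ouabain in cells lacking the KCC2 cotransporter; slope of fluorescence scaled to its starting value between 10 and 20 s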
# * hit, by the source's call; ? = inconclusive; nt = no result given.
SMILES,p-CIP stab down,ABCB6 inh MLPCN,Dynein cargo inh,V-ATPase pHluor,KCC2 mod,KCC2 sec1,KCC2 bumet counter,KCC2 secondary2,HEK293 Tl flux,KCC2 ouabain,HEK counter2
CCOc1ccccc1N1CCN(c2nc3ccccc3nc2C(C#N)C(=O)OC)CC1 (stereo not given),-0.3,104.0,-0.0407,-2.4,nt,0.00581,0.00417,0.0289,0.00677,0.0182,0.0101
N#C/C(=C(O)\C=C\c1ccccc1)c1nc2ccccc2[nH]1,-2.3,96.0,0.1,-5.6,6.63*,0.00579,0.0049,?,0.00762,0.0191,0.0104
Cc1cc2c(cc1C)NC(c1nc3ccccc3[nH]1)C1=C(CC(C)(C)CC1=O)N2 (stereo not given),-1.0,101.0,0.0268,nt,-3.76*,0.0103,0.00522,0.036,0.00396,0.0204,0.0109
COc1ccc(NC(=O)CCCCCN2C(=O)CCC2=O)cc1Cl,6.9,101.0,0.432,8.3,nt,0.00914,?,0.0344,0.00847,0.0226,0.011
CCc1nc2ccc(C(=O)NCCOc3ccc(OC)cc3)cn2c1N(C)Cc1cccs1,nt,92.0,nt,nt,nt,nt,nt,nt,nt,nt,nt
C=C(C)CNC(=S)NN=C1c2ccccc2-c2ccccc21,0.3,95.0,-0.793,1.4,27.6*,0.00677,0.0754*,0.0461*,0.0261*,0.055*,0.027*
Cc1ccc(COc2ccsc2-c2n[nH]c(=S)n2C)cc1,-0.4,96.0,0.318,0.5,nt,nt,nt,nt,nt,nt,nt
CCOc1cccc(NC(=O)c2ccc(S(=O)(=O)N3CCCC3)cc2)c1,-7.9,102.0,-0.475,1.6,0.118,nt,nt,nt,nt,nt,nt
Cc1nn(-c2ccccc2)c2sc(-c3n[nH]c(=S)o3)cc12,-3.4,100.0,-0.164,-2.3,6.26*,0.0145*,0.0284*,0.0322,0.0139*,?,0.0129*
O=C(CSc1nnc(Cc2ccccc2)o1)c1cc(F)ccc1F,-12.1,97.0,-1.07,6.3,-7.13*,0.00392*,0.00461,0.0199*,?,0.0122*,0.00988
O=C(C(=O)N1CCN(c2cccc(Cl)c2)CC1)c1c[nH]c2ccccc12,-6.5,96.0,-0.139,-4.2,-2.72,nt,nt,nt,nt,nt,nt
CCCCCC(=O)N1C[C@@H](n2cc(-c3ccc(F)cc3)nn2)[C@H](O)C[C@@H]1c1ccc(Cl)cc1,nt,96.0,nt,1.7,nt,nt,nt,nt,nt,nt,nt
C[n+]1cc[nH]c1SCC(=O)c1ccccc1,-4.7,98.0,-1.45,0.7,-0.02,nt,nt,nt,nt,nt,nt
CCSc1nnc(NC(=O)c2nc(S(=O)(=O)Cc3ccc(F)cc3)ncc2Cl)s1,-26.9,85.0,nt,0.7,nt,nt,nt,nt,nt,nt,nt
Cc1cccc2cc3c(N)c(C#N)sc3nc12,-10.7,105.0,0.455,-1.3,0.939,nt,nt,nt,nt,nt,nt
Cc1ccc(-c2n[nH]c(=S)c3ccccc23)cc1,-3.8,98.0,-0.0729,0.6,8.94*,0.00917,0.0246*,0.0295,0.00975*,?,0.00954
Cc1nn(-c2ccccc2)nc1C(=O)NNC(=O)c1ccc(C(F)(F)F)cc1,-6.3,101.0,0.151,-4.5,21.6*,0.0227*,0.0973*,0.0345,0.0352*,0.0551*,0.0168*
O=[N+]([O-])c1ccc(/C=N/NC(=S)Nc2ccccc2C(F)(F)F)o1,3.5,99.0,0.00861,4.3,20.6*,0.00721,0.0463*,0.0505*,0.0266*,0.0538*,0.0212*
CCOc1ccc(NC(=S)NC(=O)c2c(Cl)cnn2CC)c([N+](=O)[O-])c1,-11.8,100.0,-0.969,0.8,18.6*,0.0179*,0.0558*,0.0341,0.0287*,0.0444*,0.0138*
COCCNC(=S)N/N=C(\C)c1cc2ccccc2o1,5.6,70.0*,0.359,2.4,19*,0.00602,0.0245*,?,0.0224*,0.0286*,0.0183*
Cc1c(NC(=O)c2cc(S(=O)(=O)N3CCCCC3)ccc2Cl)c(=O)n(-c2ccccc2)n1C,nt,94.0,nt,-1.0,nt,nt,nt,nt,nt,nt,nt
Cc1ccc(Cl)c(NC(=O)COC(=O)c2ccccc2C(=O)c2ccc(Cl)c([N+](=O)[O-])c2)c1Cl,10.3,99.0,-1.15,0.9,-0.0415,nt,nt,nt,nt,nt,nt
O=c1[nH]c2cc3c(cc2cc1CN(Cc1nnnn1CC1CCCO1)C1CCCCC1)OCO3 (stereo not given),-4.9,95.0,0.111,-0.6,7.43*,0.00567,?,0.0252*,0.00675,0.0161*,?
Cc1ccccc1-c1cc(C(=O)Nc2sc(C(=O)OC(C)C)c(C)c2C#N)c2ccccc2n1,-20.7,96.0,-0.19,-1.7,-0.773,nt,nt,nt,nt,nt,nt
Fc1ccc(NC(=S)Nc2ccc(Cl)cc2Cl)cc1,9.3,nt,-0.844,nt,4.46*,0.0102,0.0417*,0.0348,0.0161*,?,0.0131*
SMILES,p-CIP stab down,ABCB6 inh MLPCN,Dynein cargo inh,V-ATPase pHluor,KCC2 mod,KCC2 sec1,KCC2 bumet counter,KCC2 secondary2,HEK293 Tl flux,KCC2 ouabain,HEK counter2
COc1ccccc1C(=O)Nc1cc(C)on1,-2.6,97.0,nt,0.0,nt,nt,nt,nt,nt,nt,nt
Cc1nn(C(=O)N(C)C)c(C)c1CN1C(=O)c2ccccc2C1=O,4.0,103.0,nt,-0.5,nt,nt,nt,nt,nt,nt,nt
CC(C)Oc1ccc(S(=O)(=O)N2CCOCC2)cc1NC(=O)CSc1nnc(C2CC2)n1C,nt,99.0,nt,nt,nt,nt,nt,nt,nt,nt,nt
CC(C)n1c(=S)[nH]c2scc(-c3cccs3)c2c1=O,-1.8,97.0,-0.42,0.6,110*,0.0233*,0.0923*,0.0883*,0.09*,0.0926*,0.0847*
OCC[C@@H]1C[C@@H](O)[C@H](O)[C@]2(CCc3ccccc3CO2)O1,3.2,88.0,nt,-2.6,nt,nt,nt,nt,nt,nt,nt
S=C(NCC1CC1)N/N=C/c1ccccc1Cl,4.0,99.0,0.0904,-2.8,10.3*,?,0.0241*,0.0295,0.01*,?,0.00989
